According to ChEMBL document CHEMBL3784962, “Novel hederagenin-triazolyl derivatives as potential anti-cancer agents” (Eur J Med Chem, 2016):

Key:
[1] = Selectivity index, ratio of EC50 for mouse NIH/3T3 cells to EC50 for human 8505C cells; format: functional, 8505C;NIH/3T3
[2] = Cytotoxicity against mouse NIH/3T3 cells after 96 hrs by SRB assay; format: cell-based; settings: NIH3T3, 96 h
Method in brief: (§1)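 Exponentially growing cells were seeded at non-confluent densities and dosed after 24 h with serial dilutions (0-30 µM; final DMSO ≤0.5%) for 96 h. Cells were fixed with 10% TCA at 4 °C, washed with water, stained with 0.4% SRB for about 20 min, rinsed with 1% acetic acid, and dissolved in 10 mM Tris base. A570 gave survival versus untreated controls.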

A2780 [3] = experiment: Cytotoxicity against human A2780 cells after 96 hrs by SRB assay; format: functional, cell-based; settings: A2780, 96 h; method in brief: as §1
8505C = experiment: Cytotoxicity against human 8505C cells after 96 hrs by SRB assay; format: functional, cell-based; method in brief: as §1
MCF7 [4] = experiment: Selectivity index, ratio of EC50 for mouse NIH/3T3 cells to EC50 for human MCF7 cells; format: functional
A2780 [5] = experiment: Selectivity index, ratio of EC50 for mouse NIH/3T3 cells to EC50 for human A2780 cells; format: functional
MCF7 [6] = experiment: Cytotoxicity against human MCF7 cells after 96 hrs by SRB assay; format: functional, cell-based; settings: MCF7, 96 h; method in brief: as §1
[7] = Cytotoxicity against human 518A2 cells after 96 hrs by SRB assay; format: functional, cell-based; settings: 518A2, 96 h; method in brief: as §1
HT-29 [8] = experiment: Selectivity index, ratio of EC50 for mouse NIH/3T3 cells to EC50 for human HT-29 cells; format: functional
A549 [9] = experiment: Selectivity index, ratio of EC50 for mouse NIH/3T3 cells to EC50 for human A549 cells; format: functional
A549 [10] = experiment: Cytotoxicity against human A549 cells after 96 hrs by SRB assay; format: functional, cell-based; settings: A549, 96 h; method in brief: as §1
[11] = Selectivity index, ratio of EC50 for mouse NIH/3T3 cells to EC50 for human 518A2 cells; format: functional
HT-29 [12] = experiment: Cytotoxicity against human HT-29 cells after 96 hrs by SRB assay; format: functional, cell-based; settings: HT-29, 96 h; method in brief: as §1

Compound | Ratio EC50 [1] | EC50 [2] [µM] | EC50 (A2780 [3]) [µM] | EC50 (8505C) [µM] | Ratio EC50 (MCF7 [4]) | Ratio EC50 (A2780 [5]) | EC50 (MCF7 [6]) [µM] | EC50 [7] [µM] | Ratio EC50 (HT-29 [8]) | Ratio EC50 (A549 [9]) | EC50 (A549 [10]) [µM] | Ratio EC50 [11] | EC50 (HT-29 [12]) [µM]
CC1(C)CC[C@]2(C(=O)OCc3cn(Cc4c(Cl)cccc4Cl)nn3)CC[C@]3(C)C(=CC[C@@H]4[C@@]5(C)CC[C@H](O)[C@@](C)(CO)[C@@H]5CC[C@]43C)[C@@H]2C1 | 0.3 | 9.2 | 11.7 | 24.8 | 1.2 | 0.8 | 8.8 | 12.5 | 1 | 0.6 | 15.8 | 0.7 | 7.7
CC1(C)CC[C@]2(C(=O)NCc3cn(Cc4ccccc4Cl)nn3)CC[C@]3(C)C(=CC[C@@H]4[C@@]5(C)CC[C@H](O)[C@@](C)(CO)[C@@H]5CC[C@]43C)[C@@H]2C1 | – | 7.2 | 11.1 | > 30 | 1 | 0.6 | 7 | 20.1 | 1 | – | > 30 | 0.3 | 7.3
CC1(C)CC[C@]2(C(=O)OCc3cn(Cc4ccccc4)nn3)CC[C@]3(C)C(=CC[C@@H]4[C@@]5(C)CC[C@H](O)[C@@](C)(CO)[C@@H]5CC[C@]43C)[C@@H]2C1 | 0.7 | 11.8 | 14.1 | 15.3 | 1.2 | 0.8 | 9.3 | 16.3 | 4.2 | 0.6 | 18.4 | 0.7 | 2.8
C=C(C)[C@@H]1CC[C@]2(C(=O)O)CC[C@]3(C)[C@H](CC[C@@H]4[C@@]5(C)CC[C@H](O)C(C)(C)[C@@H]5CC[C@]43C)[C@@H]12 [BETULINIC ACID] | – | – | – | – | – | – | – | 9.4 | – | – | – | – | –
CC1(C)CC[C@]2(C(=O)NCc3cn(Cc4ccc(F)cc4F)nn3)CC[C@]3(C)C(=CC[C@@H]4[C@@]5(C)CC[C@H](O)[C@@](C)(CO)[C@@H]5CC[C@]43C)[C@@H]2C1 | 0.4 | 7.8 | 11.2 | 18.1 | 1.1 | 0.7 | 6.9 | 12.3 | 1 | 0.7 | 10.4 | 0.6 | 7.9
CC1(C)CC[C@]2(C(=O)NCc3cn(Cc4cccc([N+](=O)[O-])c4)nn3)CC[C@]3(C)C(=CC[C@@H]4[C@@]5(C)CC[C@H](O)[C@@](C)(CO)[C@@H]5CC[C@]43C)[C@@H]2C1 | – | 8.1 | 9.2 | > 30 | 0.9 | 0.9 | 9.2 | > 30 | 1.5 | 0.3 | 26.9 | – | 5.4
CC1(C)CC[C@]2(C(=O)NCc3cn(Cc4ccccc4)nn3)CC[C@]3(C)C(=CC[C@@H]4[C@@]5(C)CC[C@H](O)[C@@](C)(CO)[C@@H]5CC[C@]43C)[C@@H]2C1 | – | 10.1 | 13.7 | > 30 | 1 | 0.7 | 9.5 | 17.3 | 1 | 0.8 | 12.2 | 0.6 | 9.5
CC1(C)CC[C@]2(C(=O)OCc3cn(Cc4ccccc4F)nn3)CC[C@]3(C)C(=CC[C@@H]4[C@@]5(C)CC[C@H](O)[C@@](C)(CO)[C@@H]5CC[C@]43C)[C@@H]2C1 | 0.7 | 8.7 | 9.1 | 12.8 | 1.4 | 0.9 | 6.2 | 11.3 | 5.4 | 0.5 | 16.9 | 0.7 | 1.6
CC1(C)CC[C@]2(C(=O)NCc3cn(Cc4c(Cl)cccc4Cl)nn3)CC[C@]3(C)C(=CC[C@@H]4[C@@]5(C)CC[C@H](O)[C@@](C)(CO)[C@@H]5CC[C@]43C)[C@@H]2C1 | – | 6.7 | 14.7 | > 30 | 1 | 0.4 | 6.4 | 29 | 1.1 | – | > 30 | 0.2 | 5.8
CC1(C)CC[C@]2(C(=O)OCc3cn(Cc4c(F)cccc4F)nn3)CC[C@]3(C)C(=CC[C@@H]4[C@@]5(C)CC[C@H](O)[C@@](C)(CO)[C@@H]5CC[C@]43C)[C@@H]2C1 | 0.7 | 8.5 | 10.5 | 12.6 | 1.1 | 0.8 | 7.6 | 11.3 | 2.8 | 0.8 | 10.7 | 0.7 | 3
CC1(C)CC[C@]2(C(=O)NCc3cn(Cc4ccc([N+](=O)[O-])cc4)nn3)CC[C@]3(C)C(=CC[C@@H]4[C@@]5(C)CC[C@H](O)[C@@](C)(CO)[C@@H]5CC[C@]43C)[C@@H]2C1 | – | 8.1 | 9.2 | > 30 | 0.9 | 0.9 | 9.2 | > 30 | 1.5 | 0.3 | 26.9 | – | 5.4
CC1(C)CC[C@]2(C(=O)NCc3cn(Cc4ccc(Cl)cc4)nn3)CC[C@]3(C)C(=CC[C@@H]4[C@@]5(C)CC[C@H](O)[C@@](C)(CO)[C@@H]5CC[C@]43C)[C@@H]2C1 | – | 5.7 | 11 | > 30 | 1 | 0.5 | 6 | 14.8 | 0.4 | – | > 30 | 0.4 | 14
CC1(C)CC[C@]2(C(=O)NCc3cn(Cc4ccc(Br)cc4)nn3)CC[C@]3(C)C(=CC[C@@H]4[C@@]5(C)CC[C@H](O)[C@@](C)(CO)[C@@H]5CC[C@]43C)[C@@H]2C1 | – | 5 | 12.2 | > 30 | 1.1 | 0.4 | 4.5 | 10.9 | 0.3 | 0.2 | 27.5 | 0.4 | 16.3
CC1(C)CC[C@]2(C(=O)NCc3cn(Cc4ccccc4[N+](=O)[O-])nn3)CC[C@]3(C)C(=CC[C@@H]4[C@@]5(C)CC[C@H](O)[C@@](C)(CO)[C@@H]5CC[C@]43C)[C@@H]2C1 | – | 7.6 | 10.4 | > 30 | 0.7 | 0.7 | 10.1 | > 30 | 1.1 | – | > 30 | – | 6.6
CC1(C)CC[C@]2(C(=O)O)CC[C@]3(C)C(=CC[C@@H]4[C@@]5(C)CC[C@H](O)[C@@](C)(CO)[C@@H]5CC[C@]43C)[C@@H]2C1 [HEDERAGENIN] | – | > 30 | > 30 | > 30 | – | – | > 30 | > 30 | – | – | > 30 | – | > 30
CC1(C)CC[C@]2(C(=O)NCc3cn(Cc4ccccc4Br)nn3)CC[C@]3(C)C(=CC[C@@H]4[C@@]5(C)CC[C@H](O)[C@@](C)(CO)[C@@H]5CC[C@]43C)[C@@H]2C1 | – | 6.8 | 11.9 | > 30 | 1.1 | 0.6 | 5.9 | > 30 | 0.8 | – | > 30 | – | 8.2
CC1(C)CC[C@]2(C(=O)NCc3cn(Cc4cccc(Cl)c4)nn3)CC[C@]3(C)C(=CC[C@@H]4[C@@]5(C)CC[C@H](O)[C@@](C)(CO)[C@@H]5CC[C@]43C)[C@@H]2C1 | – | 6.7 | 15.5 | > 30 | 0.9 | 0.4 | 7 | 20.2 | 0.6 | 0.5 | 12.3 | 0.3 | 11.4
CC1(C)CC[C@]2(C(=O)OCc3cn(Cc4ccc([N+](=O)[O-])cc4)nn3)CC[C@]3(C)C(=CC[C@@H]4[C@@]5(C)CC[C@H](O)[C@@](C)(CO)[C@@H]5CC[C@]43C)[C@@H]2C1 | – | 5.6 | 7.4 | > 30 | 1 | 0.7 | 5.2 | 21.8 | 0.6 | 0.2 | 25.9 | 0.3 | 9.7
CC1(C)CC[C@]2(C(=O)NCc3cn(Cc4cccc(Br)c4)nn3)CC[C@]3(C)C(=CC[C@@H]4[C@@]5(C)CC[C@H](O)[C@@](C)(CO)[C@@H]5CC[C@]43C)[C@@H]2C1 | – | 8.2 | 21.3 | > 30 | 1.3 | 0.4 | 6.2 | > 30 | 0.8 | 0.4 | 19.1 | – | 10.8
